Experimental findings from ChEMBL document CHEMBL1921684, “Targeting zymogen activation to control the matriptase-prostasin proteolytic cascade” (J Med Chem, 2011) are described below.

The structures appear in SMILES notation. Active and inactive are the calls of the source. The rule behind the calls is not given here.

Test [1] has as its target T1, Suppressor of tumorigenicity 14 protein (Homo sapiens) (UniProt Q9Y5Y6).
T1 sequence (whole entry): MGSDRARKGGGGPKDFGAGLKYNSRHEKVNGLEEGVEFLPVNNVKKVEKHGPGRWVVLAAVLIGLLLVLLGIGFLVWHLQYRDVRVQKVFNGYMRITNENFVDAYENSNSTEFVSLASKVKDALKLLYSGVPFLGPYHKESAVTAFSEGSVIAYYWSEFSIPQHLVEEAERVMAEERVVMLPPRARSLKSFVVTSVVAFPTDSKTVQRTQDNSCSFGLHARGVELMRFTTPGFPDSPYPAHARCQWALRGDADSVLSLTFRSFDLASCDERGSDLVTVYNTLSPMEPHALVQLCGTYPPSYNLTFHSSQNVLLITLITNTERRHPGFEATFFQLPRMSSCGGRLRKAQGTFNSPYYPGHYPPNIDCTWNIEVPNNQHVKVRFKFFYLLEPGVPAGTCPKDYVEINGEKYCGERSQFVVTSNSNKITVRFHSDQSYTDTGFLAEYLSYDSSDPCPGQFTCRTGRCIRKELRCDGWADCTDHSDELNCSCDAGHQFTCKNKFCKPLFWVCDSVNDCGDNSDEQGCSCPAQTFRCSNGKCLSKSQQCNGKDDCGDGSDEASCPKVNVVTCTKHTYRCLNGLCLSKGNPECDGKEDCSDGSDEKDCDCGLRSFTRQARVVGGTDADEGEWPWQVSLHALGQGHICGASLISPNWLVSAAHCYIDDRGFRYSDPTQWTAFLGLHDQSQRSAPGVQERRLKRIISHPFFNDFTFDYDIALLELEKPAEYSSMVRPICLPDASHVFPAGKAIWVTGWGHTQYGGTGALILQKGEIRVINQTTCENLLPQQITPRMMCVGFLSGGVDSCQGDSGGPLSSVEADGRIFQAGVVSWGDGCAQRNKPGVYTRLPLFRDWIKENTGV
The experiment in a line: Inhibition of acid-induced matriptase activation in human 184A1N4 cell homogenate using mAb M69 after 30 mins by Western blot analysis. The method, boiled down:
(§1)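 Insoluble fraction of 184 A1N4 cell homogenates (made in PBS, collected by centrifugation) preincubated with compound in 150 mM sodium phosphate pH 6.0 for 30 min at 4 °C. Activation then induced for 20 min at room temperature. Non-reduced, unboiled samples run on 7.5% SDS-PAGE. Immunoblot probed with mAb M24 (total matriptase) or M69 (activated matriptase); chemiluminescent detection; triplicate.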

In test [2] the target is T2, Suppressor of tumorigenicity 14 protein (Homo sapiens, UniProt Q9Y5Y6).
T2 sequence (Q9Y5Y6 whole entry): T1 sequence (whole entry)
The experiment in a line: Inhibition of acid-induced matriptase activation in human 184A1N4 cells using mAb M69 by cell-based ELISA like assay. The procedure, abridged:
(§2)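 184 A1N4 cells seeded at 8×10^4 cells/well 24 h ahead. Compound in pH 6.0 sodium phosphate buffer, 30 min at 4 °C, then 20 min at room temperature. Cells fixed in 4% formaldehyde with 0.1% Triton for 20 min. Activated matriptase detected with mAb M69, HRP anti-mouse IgG and TMB; A450. […] Screening used 5 μM final per compound in 1% DMSO.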

In test [3] the target is T1, Suppressor of tumorigenicity 14 protein (Homo sapiens). Nature of the test: Inhibition of acid-induced matriptase activation in human 184A1N4 cell homogenate using mAb M24 after 30 mins by Western blot analysis. The procedure, abridged: as §1
(In general: In western blotting, separated proteins are transferred to a membrane and probed.)

The target is the same in test [4]. The experiment in a line: Inhibition of acid-induced matriptase activation in human 184A1N4 cells assessed as decrease in 120 kDa enzyme-HAI-1 complex using mAb M69 after 30 mins by Western blotting. The class given is cell-based. The method, boiled down: (§3)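 Intact 184 A1N4 cells pre-treated with compound in 150 mM sodium phosphate pH 6.0 for 30 min at 4 °C, then held 20 min at room temperature to drive activation. PBS served as non-activation control and buffer alone as activation control. Cells lysed in PBS with 1 mM DTNB and 1% Triton X-100. Non-reduced, unboiled lysates run on 7.5% SDS-PAGE. Blots probed with M24 (70-kDa latent form, 120-kDa matriptase-HAI-1 complex) or M69 (activated matriptase); triplicate.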

The target is the same in test [5]. The experiment in a line: Inhibition of acid-induced matriptase activation in human 184A1N4 cells using mAb M69 after 20 mins by Western blotting. The class given is cell-based. The procedure, abridged: as §3
For test [6] the target is unchanged. The experiment in a line: Inhibition of acid-induced matriptase activation in human 184A1N4 cells using mAb M24 after 20 mins by Western blotting. In kind it is cell-based. The procedure, abridged: as §3
For test [7] the target is unchanged. Nature of the test: Inhibition of acid-induced matriptase activation in human 184A1N4 cells using mAb M69 after 20 mins by cell-based ELISA-like assay. The method, boiled down: as §2
For orientation: In an ELISA, binding on a coated surface is turned into a signal by an enzyme label.

Test [8] has the same target. The experiment in a line: Inhibition of acid-induced matriptase activation in human 184A1N4 cells assessed as increase in 70 kDa latent matriptase using mAb M24 at 5 uM after 30 mins by Western blotting. The class given is cell-based. The procedure, abridged: as §3
Test [9] has the same target. Nature of the test: Inhibition of acid-induced matriptase activation in human 184A1N4 cells assessed as decrease in 120 kDa enzyme-HAI-1 complex using mAb M24 after 30 mins by Western blotting relative to untreated control. In kind it is cell-based. The method, boiled down:
as §3

Test [10] shares this target. The experiment in a line: Inhibition of acid-induced matriptase activation in human 184A1N4 cells assessed as increase in 70 kDa latent matriptase using mAb M24 after 30 mins by Western blotting. The class given is cell-based. The procedure, abridged: as §3
Test [11] has the same target. Nature of the test: Inhibition of acid-induced matriptase activation in human 184A1N4 cells assessed as decrease in 120 kDa enzyme-HAI-1 complex using mAb M24 at 5 uM after 30 mins by Western blotting relative to untreated control. In kind it is cell-based. The method, boiled down: as §3
For test [12] the target is unchanged. The experiment in a line: Inhibition of acid-induced matriptase activation in human HaCaT cells using mAb M69 after 30 mins by Western blot analysis. The class given is cell-based. The procedure, abridged: (§4)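 HaCaT keratinocytes (DMEM, 10% FBS) incubated with compound in phosphate buffer pH 6.0 for 30 min at 4 °C, then 20 min at room temperature. Controls were PBS (no activation) and buffer alone. Lysates run non-reduced on 7.5% SDS-PAGE. Immunoblots probed with M24 (total matriptase), M69 (activated matriptase) and a polyclonal anti-prostasin antibody detecting the prostasin-HAI-1 complex.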

The target is the same in test [13]. The experiment in a line: Inhibition of acid-induced matriptase activation in human HaCaT cells using mAb M24 after 30 mins by Western blot analysis. In kind it is cell-based. The procedure, abridged: as §4
Test [14] shares this target. Nature of the test: Inhibition of acid-induced matriptase-mediated prostasin activation in human HaCaT cells assessed as decrease in prostatin-HAI-1 complex after 30 mins by Western blot analysis. In kind it is cell-based. The procedure, abridged:
as §4

The target is the same in test [15]. Nature of the test: Inhibition of acid-induced matriptase activation in human 184A1N4 cells assessed as enzyme-HAI-1 complex using mAb M24 at 5 uM after 30 mins by Western blotting. The class given is cell-based. The method, boiled down:
as §3

For test [16] the target is unchanged. Nature of the test: Inhibition of acid-induced matriptase activation in human 184A1N4 cells using mAb M69 at 5 uM by cell-based ELISA like assay. The method, boiled down: as §2

A word on the IC50: it is the midpoint of a concentration-inhibition curve. High values mean a need for much substance, low ones inhibition by little substance.

In the case of `Cc1nc(N2C(=O)C(O)=C(C(=O)c3ccccc3)C2c2cccs2)sc1C` (stereo unspecified), the inhibition result in test [1] and in test [3] was “Dose-dependent effect” throughout. Moreover, the IC50 in test [2] turned out to be 21.8 µM.
In the case of `Cc1nc(N2C(=O)C(O)=C(C(=O)c3cccs3)C2c2ccccc2)sc1C` (stereo unspecified), the inhibition entry in test [1] and in test [3] was “Dose-dependent effect” each time. This compound also gave a concentration for half-maximal inhibition (IC50) in test [2] of 7 µM. Further, the inhibition entry in test [4] was “Active”.
Take `[Cl-].[Na+]`: the inhibition result in test [5], in test [6] and in [7] was “Dose-dependent effect” each time.
`Cc1nc(N2C(=O)C(O)=C(C(=O)c3cccs3)C2c2cccs2)sc1C` (stereo unspecified): the inhibition entry in test [1], in [9], in test [10], in test [12], in test [3] and in test [13] was “Dose-dependent effect” in each case. For the same compound, the inhibition result in test [14] is “Dose-dependent effect”. Moreover, the IC50 in [2] is 2.6 µM. Moreover, the inhibition result in [8], in [11] and in test [4] was “Active” throughout.
In the case of `O=C(C1=C(O)C(=O)N(c2nccs2)C1c1cccs1)c1cccs1` (stereo unspecified), the inhibition entry in test [1] and in [3] was “Dose-dependent effect” throughout. In test [2], this compound came in with an IC50 of 9.8 µM. Moreover, the inhibition result in test [15] and in test [16] was “Active” throughout.
